# Screening results (PubChem)
# This is a sample that favours compounds with a hit; in the whole collection about 2.9% have one here.
# Cneo AK release = causes C. neoformans cell lysis; adenylate kinase release luminescence, 4 h; normalised: neutral wells 0, clomiphene wells 100; lysis activity, % at 15 µM; 0.2% of 360,000 active; AID 651654;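 active means mean lysis activity across replicates of at least 80%, whatever share of replicates individually reach that level; inactive means mean lysis activity below 80%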
#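 Material: C. neoformans cells; Schedule: 4 h static compound exposure, 37 °C, read 1 h post-reagent; Measured by: adenylate kinase release luminescence; Read-out: signal increase indicating cell lysis; Controls: Clomiphene as positive lysis control.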
# PglD DTNB = inhibitors of Campylobacter jejuni PglD acetyltransferase; purified PglD enzyme, DTNB colorimetric CoA detection; inhibition, % at 12.5 µM; 0.098% of 360,000 active; AID 602405; in the data active means inhibition above about 16%, passing the limit was not always enough
# PGC1a acetyl inh = lowers PGC1a acetylation signal in U2OS cells; inhibition, % at 15.6 µM; AlphaScreen anti-acetyl-lysine; with virally co-expressed GCN5 acetyltransferase; 0.17% of 350,000 active; AID 651687;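 active means every replicate shows inhibition of at least 40%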;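 further: 0% = neutral control wells and 100% = positive control wells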
# Vif inh = blocks HIV Vif function; HEK293T cells, Vif self-association by quenched fluorescence, imaging, 24 h; inhibition, % at 7.49 µM; 0.35% of 340,000 active; in the data active means inhibition above about 50%, passing the limit was not always enough
# FGF22 binding-1 = binders of recombinant human FGF22 by thermal shift; SYPRO orange fluorescence; percent of sucrose octasulfate shift, DMSO zero; activity (Tm shift, normalised), % at 9.99 µM; 1.5% of 340,000 active;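 active means mean Tm shift, scaled 0 neutral to 100 positive control, at about 1.3% or above, every replicate too, limit read from the data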
# Target sequence (Q9HCT0 whole entry, looked up): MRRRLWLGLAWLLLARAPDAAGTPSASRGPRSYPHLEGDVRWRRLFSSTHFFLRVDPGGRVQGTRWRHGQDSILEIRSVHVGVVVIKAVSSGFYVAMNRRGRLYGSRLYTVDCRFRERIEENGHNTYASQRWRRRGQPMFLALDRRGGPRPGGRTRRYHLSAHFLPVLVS
# rRNA inh HTS = inhibits bacterial ribosomal RNA function over humanized ribosomes; E. coli WT GFP vs humanized-ribosome RFP mutants, fluorescence, 24 h; hits give low values; DMSO median 0, no signal -100; 1.6% of 350,000 active; GFP signal change (wild-type ribosome), % (concentration not given with the values); AID 720706;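 active means significant combined selectivity score with lowered wild-type GFP, culture density cut under 30%, mutant RFP and density less affected; inactive means any of these conditions unmet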
# FGF22 binding-2 = binders of human FGF22 by thermal shift; shares compounds with FGF22 binding-1; recombinant FGF22 thermal shift, SYPRO orange fluorescence; thermal shift activity, °C (ΔTm) at 38 µM; 2% of 1,000 active; AID 720646;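 active means fitted rise in melting shift crosses a set limit at or below the top valid dose tested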
# SYPRO no-protein = shows thermal shift signal without protein, FGF22 counter-screen; compound-only SYPRO orange thermal shift counter-screen, no protein; AID 743019; 2% of 1,000 active; AC50, µM (top dose mostly 38 µM); shares compounds with FGF22 binding-1;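 active means rising signal whose fitted curve reaches the 0.54 level within the top valid dose, showing a melting point, actives reach about 13 µM in these data; inactive means the rest, including activity in the opposite direction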; further: value is where the raw curve crosses a fixed level and not half-maximal
# Numbers without * were called inactive; i = inactive; . = no result shown; ! = not confirmed by another sample; [ ] = remark or other dose.
SMILES,Cneo AK release,PglD DTNB,PGC1a acetyl inh,Vif inh,FGF22 binding-1,rRNA inh HTS,FGF22 binding-2,SYPRO no-protein
Cc1[nH]c2ccccc2c1/C=N/NC(=O)c1cccc([N+](=O)[O-])c1,.,.,-12,13,.,0,.,.
N#C[C@@H]1[C@H](c2ccc(-c3cccnc3)cc2)[C@H](CO)N1C(=O)Nc1ccc(F)cc1,-6,-5,-13,.,2.7*,-2,0.067[42 µM],i
CCCNC(=O)C[C@@H]1C[C@H]2c3cc(NC(=O)c4cccnc4)ccc3O[C@H]2[C@@H](CO)O1,-2,5,3,.,0,2,.,.
CC(C)NC(=O)N1[C@H](CO)[C@H](c2ccccc2-c2ccc(F)cc2)[C@@H]1C#N,.,.,-14,.,1.8*,-4,0.22,i
COc1ccc(NC(=O)CCCN2C(=O)CN(C)C2=O)c(OC)c1,-1,-6,-4,-3,15*,.,.,i
CS(=O)(=O)c1ccc(C(=O)Nc2cccc(-c3nc4ccccc4[nH]3)c2)cc1,-4,5,-21,6,0,10,.,.
O=C(O)c1cccc(NS(=O)(=O)c2ccc(-c3ccc(S(=O)(=O)Nc4cccc(C(=O)O)c4)cc3)cc2)c1,.,.,.,2,21*,12,-0.46,i
Oc1ccc(-c2nc3ccccc3s2)c(O)c1,.,.,.,-2,1.3*,-61,0.22,i
COCC(=O)Nc1ccc2c(c1)C(=O)N(C)C[C@H](OC)[C@H](C)CN(C(=O)NC(C)C)[C@H](C)CO2,-7,1,-10,.,-1,-1,.,.
Cc1cc(C)cc(NS(=O)(=O)c2cc3[nH]c(=O)c(=O)[nH]c3cc2C)c1,-5,3,.,12,1.7*,7,0.031,i
COc1ccccc1CNC(=O)C[C@H]1CC[C@@H]2[C@H](COC[C@H](O)CN2C(=O)Nc2ccc(Cl)cc2)O1,-10,1,4,.,17*,-41,-0.099,i
CC(=O)Nc1ccc(S(=O)(=O)Nc2nc3ccccc3s2)cc1,.,.,-8,-4,.,.,.,.
O=C(Nc1cccc2ccccc12)c1cccc([N+](=O)[O-])c1,-2,-6,7,6,1.7*,10,0.084,i
C=CCNC(=O)c1ccccc1NC(=O)COc1ccccc1,.,.,.,16,0,-10,.,.
O=C(O)c1c2c(nc3ccc(S(=O)(=O)N4CCC(C(=O)NCc5ccccc5)CC4)cc13)CCCC2,-1,0,6,.,0,-2,.,.
Cc1noc(C)c1S(=O)(=O)Nc1ccc2c(c1)CC(=O)N([C@H](C)CO)C[C@@H](C)[C@@H](CN(C)C(=O)Nc1ccc3c(c1)OCO3)O2,-2,1,4,.,1,4,.,.
N#Cc1ccc(NC(=O)Nc2cccc(C#N)c2)cc1,.,.,.,1,1.9*,-30,.,6.4µM*
COc1cc(NC(=O)c2cnc(N)o2)cc(C(=O)Nc2cccc(C(F)(F)F)c2)c1,-3,-2,.,-15,2.2*!,-61,0.14,i
C[C@@H]1CN([C@H](C)CO)S(=O)(=O)c2ccc(-c3ccccc3)cc2O[C@@H]1CN(C)C(=O)Cc1ccccc1,-12,0,-12,.,0,-19,.,.
CC(C)NC(=O)Nc1ccc2c(c1)C(=O)N([C@H](C)CO)C[C@H](C)[C@@H](CN(C)C(=O)NC(C)C)O2,-2,4,-3,-5,1.6*,5,0.14,i
CC(C)NC(=O)N1C[C@@H]2C(c3ccc(Br)cc3)[C@H](C1)N2CC(F)(F)F (stereo not given in full),.,.,.,.,.,-2,.,.
C[C@H](CO)N1C[C@H](C)[C@H](CN(C)CC2CCCCC2)Oc2c(NC(=O)Nc3ccc4c(c3)OCO4)cccc2C1=O,-2,3,-7,.,1.4*,0,0.11,i
C[C@H](NC(=O)C[C@@H]1CC[C@@H]2[C@H](COC[C@@H](O)CN2C(=O)Nc2cccc(Cl)c2)O1)c1ccccc1,-8,2,5,.,1.5*,-57,-0.005,i
CCC(C)NC(=O)C1CCCN1S(=O)(=O)c1ccc(Cl)cc1 (stereo not given),0,0,-7,.,0,2,.,.
CC(NC(=O)CN(C)Cc1ccc(Br)cc1)c1ccccc1 (stereo not given),1,3,5,-6,0,-1,.,.
SMILES,Cneo AK release,PglD DTNB,PGC1a acetyl inh,Vif inh,FGF22 binding-1,rRNA inh HTS,FGF22 binding-2,SYPRO no-protein
C[C@@H]1CCCCO[C@@H](CN(C)C(=O)Nc2ccccc2)[C@H](C)CN([C@@H](C)CO)C(=O)c2cc(NC(=O)c3ccncc3)ccc2O1,-1,-5,-2,.,.,3,.,.
C[C@H](CO)N1C[C@H](C)[C@@H](CN(C)S(=O)(=O)c2cccs2)Oc2c(NS(=O)(=O)c3cccs3)cccc2C1=O,.,.,.,.,.,-6,.,.
CC1(C(=O)NS(=O)(=O)Cc2cccc(Cl)c2)CCN1C(=O)C1(c2ccc(Cl)cc2)CCC1 (stereo not given),0,1,0,-3,1.5*,-20,.,i
COC(=O)CN1C(=S)N(c2ccc(Cl)cc2)C(=O)C1CC(=O)Nc1ccc(F)cc1 (stereo not given),.,.,.,-2,1.9*,-25*,-0.16,i
O=C(CN1C(=O)NC(Cc2c[nH]c3ccccc23)C1=O)Nc1ccc(Br)cc1F (stereo not given),-1,-1,10,-6,2.3*,1,-0.21,i
COc1cc(/C=C2\SC(=S)N(NC(=O)c3ccccc3O)C2=O)ccc1O,-2,-5,6,-3,0,-41,.,.
COC(=O)c1cn(-c2cccc(N)c2)nn1,23,0,17,.,0,.,.,.
C[C@H](CO)N1C[C@H](C)[C@H](CN(C)S(=O)(=O)c2ccc(F)cc2)OCCCC[C@H](C)Oc2ccc(NC(=O)C3CCCCC3)cc2C1=O,-2,-1,0,.,.,-1,.,.
C/C=C/c1cnc2c(c1)C(=O)N([C@@H](C)CO)C[C@H](C)[C@@H](CN(C)C(=O)c1ccc3c(c1)OCO3)O2,8,-1,-3,.,2.6*,-3,0.17,i
CCCNC(=O)N1CC(=O)N2[C@H](CO)[C@@H](c3ccc(-c4cccc(C)c4)cc3)[C@@H]2C1,.,.,5,.,2.2*,3,0.22[42 µM],i
COc1ccc2nc(-c3ccccc3)cc(C(=O)N3CCC3)c2c1,1,-4,2,-2,0,-10,.,.
